This is a sample that favours compounds with a hit; in the whole collection about 4.3% have one here.
FLuc inhib CS – firefly luciferase enzyme inhibitors, primary screen, artefact control for luciferase-based inhibitor screens, biochemical, luminescence, ATPLite; Luciferin 4-monooxygenase (Photinus pyralis), P08659; 10 min; inhibition, % at 10 µM; hit rate 1.5% among 200,000;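 active = inhibition above about 50% when tested at 10 µM, limit read from the data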
Target sequence (P08659 whole entry, looked up): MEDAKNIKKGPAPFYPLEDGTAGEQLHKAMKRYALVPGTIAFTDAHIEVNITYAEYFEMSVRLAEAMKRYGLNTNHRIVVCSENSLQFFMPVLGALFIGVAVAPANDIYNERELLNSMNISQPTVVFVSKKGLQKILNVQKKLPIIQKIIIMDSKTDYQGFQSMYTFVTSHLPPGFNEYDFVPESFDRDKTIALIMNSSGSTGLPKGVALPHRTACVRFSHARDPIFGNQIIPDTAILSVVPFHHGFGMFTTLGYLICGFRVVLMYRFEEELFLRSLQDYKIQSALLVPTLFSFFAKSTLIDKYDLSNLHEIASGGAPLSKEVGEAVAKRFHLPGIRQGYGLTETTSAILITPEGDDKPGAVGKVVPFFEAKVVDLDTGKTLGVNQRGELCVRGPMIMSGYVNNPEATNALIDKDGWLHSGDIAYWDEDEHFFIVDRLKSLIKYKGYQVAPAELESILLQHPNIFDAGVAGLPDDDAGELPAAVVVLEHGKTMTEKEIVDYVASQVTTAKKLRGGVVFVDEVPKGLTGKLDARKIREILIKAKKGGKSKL
STAT1 act – STAT1 signaling activators, primary screen, cell-based, HTS, luciferase reporter. hit rate 2.6% among 200,000. activation (% of control), % at 5.5 µM. NIH 3T3 STAT1-luciferase reporter, IFN-gamma, luminescence; 100% = IFN-gamma alone, no compound;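 active = activation above the screen-wide mean activation plus 3 SD, cut at about 130% in these data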;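 also: raw ratio to IFN-gamma control signal so 100% means no change and 0% no light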
NF-kB neuron act – activators of NF-kB expression in neurons, primary screen, cell-based, HTS | human neuronal cells, NF-kB reporter expression; stronger effect = higher value | fold change at 12.5 µM | hit rate 1.6% among 190,000 | AID 1239, 2008; in the data active = fold change above about 3.3
APP 5'UTR act – activators of APP 5'UTR luciferase reporter, primary screen, SH-SY5Y cells. SH-SY5Y APP 5'UTR luciferase reporter, luminescence; zero percent = DMSO vehicle wells. activation, % at 2 µM. hit rate 1% among 190,000. AID 1276, 2008;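 active = activation above a set limit, based on mean plus 3 SD of controls, cut at about 140% in these data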
FLuc stim CS – FLuc activators, initial screening, artefact control for FLuc-dependent activation tests, biochemical, ATPlite luminescence; Luciferin 4-monooxygenase (Photinus pyralis), P08659; ATPlite luciferase biochemical, 10 min; 0 = ATP-free wells, 1 = DMSO control; activation factor at 10 µM; 200,000 tested, under 10 active; AID 1027, 2008;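 active = luciferase activation factor, scaled between plate controls, of at least 2 with compound at 10 µM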
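Material: Luciferase/luciferin reagent mix | Doses: Test compounds dosed from 2 mM stocks in 100% DMSO | Timing: 10 min incubation after luciferase reagent addition, room temperature | Measured by: Luminescence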
An asterisk follows results filed as active.

CC(Cc1ccccc1)NC(=O)c1ccc([N+](=O)[O-])cc1 (stereo not drawn) was read as FLuc inhib CS 35, STAT1 act 143*, NF-kB neuron act 3.1, APP 5'UTR act 104 and FLuc stim CS 0.7.
Screening Cc1csc(Nc2ccc(Cl)cc2)n1 returned FLuc inhib CS 8, STAT1 act 138*, NF-kB neuron act 2.3, APP 5'UTR act 47 and FLuc stim CS 0.9.
Screening CCCCC(CC)C(=O)N1CCN(C(=O)c2ccco2)CC1 (stereo not drawn) returned FLuc inhib CS -3, STAT1 act 100, NF-kB neuron act 1.5, APP 5'UTR act -16 and FLuc stim CS 1.
For O=C(N/N=C/c1c[nH]c2ccc(Br)cc12)c1ccc2c(c1)OCO2 the results were FLuc inhib CS -2, STAT1 act 106, NF-kB neuron act 0.87, APP 5'UTR act 19 and FLuc stim CS 1.
Nc1nc(CCl)nc(Nc2ccccc2)n1 was read as FLuc inhib CS 7, STAT1 act 106, NF-kB neuron act 0.16, APP 5'UTR act 15 and FLuc stim CS 0.9.
For O=C(O)c1cc(-c2ccccc2)nc2ccccc12 the results were FLuc inhib CS 20, STAT1 act 99, NF-kB neuron act 1.8, APP 5'UTR act 0 and FLuc stim CS 0.8.
CC(C)(C)c1ccc(/C=C/C(=O)N2CCOCC2)cc1 was read as FLuc inhib CS 29, STAT1 act 132*, NF-kB neuron act 2.2, APP 5'UTR act 57 and FLuc stim CS 0.7.
CCCCCn1cnc2sc(-c3ccccc3)cc2c1=O was read as FLuc inhib CS -1, STAT1 act 149*, NF-kB neuron act 4.8*, APP 5'UTR act 4 and FLuc stim CS 1.
For Oc1cccc2ccc(/C=C/c3c(F)cccc3Cl)nc12 the results were FLuc inhib CS 24, STAT1 act 97, NF-kB neuron act 5.4*, APP 5'UTR act 136* and FLuc stim CS 0.8.
`CCOc1ccc2nc(/N=C/c3c(C)[nH]n(-c4ccc(C)cc4)c3=O)sc2c1` gave FLuc inhib CS 65*, STAT1 act 118, NF-kB neuron act 1.2, APP 5'UTR act 26 and FLuc stim CS 0.3.
For O=C(Nc1ccc(NC(=S)NC(=O)c2ccccc2F)cc1)c1cccs1 the results were FLuc inhib CS -5, STAT1 act 103, NF-kB neuron act 0.78, APP 5'UTR act 30 and FLuc stim CS 1.
Screening CC1(C)CC(=O)C(N=Nc2ccc(-c3ccccc3)cc2)=C(O)C1 returned FLuc inhib CS 0, STAT1 act 105, NF-kB neuron act 2.3, APP 5'UTR act 137* and FLuc stim CS 1.
Screening C=CCOC(=O)c1c(C)nc2cc3c(cc2c1C)OCO3 returned FLuc inhib CS 1, STAT1 act 122, NF-kB neuron act 1.9, APP 5'UTR act 14 and FLuc stim CS 1.
COc1ccc2nc(SCC(=O)c3ccco3)[nH]c2c1 was read as FLuc inhib CS 27, STAT1 act 130*, NF-kB neuron act 2.9, APP 5'UTR act 93 and FLuc stim CS 0.7.
For CCOC(=O)c1c(C)[nH]c(C(=O)Nc2ccc(C)c(Cl)c2)c1C the results were FLuc inhib CS 1, STAT1 act 128, NF-kB neuron act 3.8*, APP 5'UTR act 163* and FLuc stim CS 1.
O=C(Nc1ccc(F)cc1)c1ccccc1 was read as FLuc inhib CS 14, STAT1 act 121, NF-kB neuron act 1.7, APP 5'UTR act 45 and FLuc stim CS 0.9.
Screening c1ccc(-c2noc(COc3ccc4c(c3)OCO4)n2)cc1 returned FLuc inhib CS 14, STAT1 act 125, NF-kB neuron act 4.1*, APP 5'UTR act 100 and FLuc stim CS 0.9.
`O=C(NC(=S)N1CCN(c2ccccn2)CC1)c1ccco1` gave FLuc inhib CS -1, STAT1 act 109, NF-kB neuron act 1.3, APP 5'UTR act 20 and FLuc stim CS 1.
For Cc1ccc(-c2noc(COc3ccccc3C)n2)cc1 the results were FLuc inhib CS 5, STAT1 act 116, NF-kB neuron act 1.3, APP 5'UTR act 24 and FLuc stim CS 1.
For COc1ccc(/C=C/C(=O)Nc2ccccc2C(F)(F)F)cc1OC the results were FLuc inhib CS -6, STAT1 act 98, NF-kB neuron act 0.89, APP 5'UTR act 3 and FLuc stim CS 1.1.
For O=C(c1nc(-c2ccccc2)n(-c2ccccc2)n1)N1CCN(S(=O)(=O)c2ccccc2)CC1 the results were FLuc inhib CS -1, STAT1 act 100, NF-kB neuron act 1.1, APP 5'UTR act -9 and FLuc stim CS 1.
Screening Cc1ccc(NC(=O)COC(=O)c2ccco2)cc1 returned FLuc inhib CS 27, STAT1 act 103, NF-kB neuron act 1.1, APP 5'UTR act 15 and FLuc stim CS 0.7.
`O=C1C2C3C=CC(C3)C2C(=O)N1CCN1CCN(Cc2ccc([N+](=O)[O-])cc2)CC1` (stereo not drawn) gave FLuc inhib CS -6, STAT1 act 98, NF-kB neuron act 0.88, APP 5'UTR act 6 and FLuc stim CS 1.1.
For CCCOc1ccc(-c2nnc(-c3ccco3)o2)cc1 the results were FLuc inhib CS 77*, STAT1 act 73, NF-kB neuron act 2.8, APP 5'UTR act 104 and FLuc stim CS 0.2.
N/C(=N\O)C1COc2ccccc2O1 (stereo not drawn) was read as FLuc inhib CS -5, STAT1 act 101, NF-kB neuron act 1.2, APP 5'UTR act -10 and FLuc stim CS 1.1.
For Clc1cccc(-c2nc(-c3ccccn3)no2)c1 the results were FLuc inhib CS 93*, STAT1 act 63, NF-kB neuron act 1.6, APP 5'UTR act 97 and FLuc stim CS 0.1.
Screening CCN1/C(=C\C=C(C(C)=O)C(C)=O)Sc2ccccc21 returned FLuc inhib CS 3, STAT1 act 95, NF-kB neuron act 0.91, APP 5'UTR act -8 and FLuc stim CS 1.
For O=C1c2ccccc2NC(c2ccccc2)N1/N=C/c1ccccc1 (stereo not drawn) the results were FLuc inhib CS 3, STAT1 act 112, NF-kB neuron act 3.8*, APP 5'UTR act 128 and FLuc stim CS 1.
COc1cc(OC)cc(-c2nc(-c3ccc(Br)cc3)no2)c1 was read as FLuc inhib CS -1, STAT1 act 101, NF-kB neuron act 1.8, APP 5'UTR act -5 and FLuc stim CS 1.
For CSc1ccccc1C(=O)N1CCN(c2ncccn2)CC1 the results were FLuc inhib CS -8, STAT1 act 92, NF-kB neuron act 0.96, APP 5'UTR act -6 and FLuc stim CS 1.1.
Screening Cc1ccc(-n2ncc3c(SCc4cccnc4)ncnc32)c(C)c1 returned FLuc inhib CS 3, STAT1 act 80, NF-kB neuron act 1.4, APP 5'UTR act 14 and FLuc stim CS 1.

High-throughput results: PubChem BioAssay, several laboratories
